# The list is not random: actives were taken first. Their share in the collection is about 6.4%.
# H69AR growth 86K: blocks growth of human H69AR lung tumor cells. 85,000 tested, 6% active. AID 598. H69AR lung tumor viability, ATP luminescence, 72 h; hits give low values. viability, % at 10 µM;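 active means viability at or below 40%; inactive means viability above 40%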;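 further: multidrug resistant small cell line overexpressing MRP-1 efflux transporter; 100% = mean luminescence of untreated control wells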
# Lung fibro prol: blocks proliferation of human lung fibroblasts | LL 47 human lung fibroblast viability, ATP luminescence; hits give low values | viability, % at 10 µM | 85,000 tested, 1.1% active | AID 719;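 active means viability at or below 50% in the single dose screen; inactive means viability above 50%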;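 further: compound exposure lasted 72 h before the ATP readout; 100% = median luminescence of untreated cell-only wells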
#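 Material: Human LL 47 lung fibroblast cells | Input: 1,150 cells/well | Buffer or medium: IMEM plus 15% FBS | Compound dosing: 0.1% DMSO in all compound wells | Times: Overnight cell rest, 72 h compound treatment at 37 °C | Signal: CellTiter-Glo luminescence measuring cellular ATP | Measure: % viability versus median cells-only luminescence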
# Ecoli WT expand: blocks growth of wild type E. coli BW25113 | OD600 absorbance | growth inhibition, % at 100 µM | 98,000 tested, 0.15% active;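 active means growth inhibition above about 50% at one test dose, limit read from the data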;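 further: growth measured after 20 h incubation at 37 °C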
# Jurkat tox 60K: cytotoxicity toward Jurkat cells. 56,000 tested, 1.2% active. AID 463. Jurkat E6.1 viability, ATP luminescence, 48 h. inhibition, % at 4 µM;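 active means inhibition above the mean inhibition of all tested compounds plus 3 SD, cut at about 28% in these data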
# Ecoli tolC: E. coli tolC mutant growth inhibition; E. coli BW25113 tolC mutant growth, OD615; growth inhibition, % at 10 µM (by protocol); 65,000 tested, 2.2% active; AID 573;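 active means growth inhibition at or above a cutoff equal to the mean over every tested compound plus 3 SD, cut at about 60% in these data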;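 further: growth measured after 20 h incubation at 37 °C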
#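 Test system: tolC-deleted E. coli BW25113; medium: LB with kanamycin 50 µg/mL; compound: single-point testing at 10 µM; incubation: 20 h compound exposure of bacteria at 37 °C; signal: OD at 615 nm; evaluation: growth inhibition in percent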
# HUVEC inhibit: blocks proliferation of human endothelial cells. viability, % at 10 µM (by protocol). AID 648. 86,000 tested, 1.1% active. HUVEC proliferation, CellTiter-Glo luminescence, 72 h; hits give low values;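 active means viability at or below 30%; inactive means viability above 30%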;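 further: 100% = median luminescence of DMSO-only cell control wells on each plate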
# * = called active by the depositor; x = not tested or not shown.
SMILES,H69AR growth 86K,Lung fibro prol,Ecoli WT expand,Jurkat tox 60K,Ecoli tolC,HUVEC inhibit
CC1(C)Cc2c(sc3nc(-c4cccs4)n(N)c(=O)c23)CO1,35*,83,-4,x,8,84
O=C1C=C(c2ccccc2)C(=O)N1Nc1ccccc1,1.3*,67,11,x,x,73
Cc1ccc(C(=O)c2coc3c2C(=O)C(=O)c2ccccc2-3)cc1,1.8*,47*,-11,x,x,3.5*
CCn1cc(C(=O)NCc2ccc3c(c2)OCO3)c(=O)c2cc(S(=O)(=O)N3CCOCC3)ccc21,57,90,-19,0,-2,87
Cc1ccc(Cl)cc1N1CCN(C(=O)c2cn(C)c(=O)c3c2c2ccccc2n3C)CC1,3.4*,55,-6,13,52,33
Cc1ccc(C2=N/C(=C/N3CCOCC3)C(=O)O2)cc1,96,106,7,-4,2,101
COCc1cc(C)n(CC(=O)Nc2ccccc2C(=O)OC)c(=O)c1C#N,78,102,0,-5,0,90
CCn1c(NC(C)=O)nc2ccccc21,94,103,x,x,x,83
CCOC(=O)CSc1nnc(CNC(=O)c2cccs2)n1Cc1ccccc1,78,103,1,1,-11,95
COc1cccc(Nc2nc(N)nc(-c3oc4ccccc4c3C)n2)c1,17*,65,3,x,x,38
O=C(Nc1cccc(Cl)c1Cl)c1snnc1-c1ccccc1,x,x,-8,x,x,x
Cc1cc(C)n(-c2ccc3cccc(NS(C)(=O)=O)c3n2)n1,21*,26*,-6,3,8,23*
COC(=O)Cc1c(C)c2ccc(OC(=O)c3ccco3)cc2oc1=O,94,104,13,5,-2,97
c1ccc(N(c2ccccc2)c2nc(N3CCOCC3)nc(N3CCOCC3)n2)cc1,52,93,x,-2,-6,84
CCN(CC)CCNc1ncnc2c1sc1nc(N3CCOCC3)c3c(c12)CC(C)(C)SC3,2.6*,2.6*,15,x,x,7.2*
Cc1ccc(S(=O)(=O)N2CCN(S(=O)(=O)N3CCCCC3)CC2)c(C)c1,72,104,-7,-2,8,93
CCCCOc1ccc(CC(=O)NO)cc1,4.8*,94,x,x,0,89
O=C(CS(=O)(=O)Cc1ccccc1)N1CCN(c2cccc(C(F)(F)F)c2)CC1,93,100,-5,1,26,97
Cc1ccsc1C(=O)N1CC(=O)Nc2ccccc21,30*,93,4,10,12,89
O=C(CSc1ncnc2c1oc1ccccc12)Nc1cccc(C(F)(F)F)c1,17*,95,-9,7,11,45
O=C(Nc1ccccc1)Nc1ccc(S(=O)(=O)N2CCCCC2)cc1,13*,93,27,0,100*,48
O=C(Nc1sc2c(c1C(=O)NCc1ccco1)CCCC2)c1ccc2c(c1)OCO2,79,109,-19,12,20,89
Cc1c(Cl)cccc1-n1c(SCC(=O)NCc2cccs2)nnc1-c1ccncc1,83,102,-3,x,x,103
O=C(Nc1cccc(Cl)c1)Nc1nccs1,79,91,77*,-9,69*,66
O=C(CNC(=O)Cc1ccccc1)NCC(=O)OCC(=O)c1cccc2ccccc12,x,x,3,x,x,x
SMILES,H69AR growth 86K,Lung fibro prol,Ecoli WT expand,Jurkat tox 60K,Ecoli tolC,HUVEC inhibit
Cc1noc(NS(=O)(=O)c2ccc(NC(=O)CCCOc3ccc(Cl)cc3Cl)cc2)c1C,101,100,x,x,x,88
COC(=O)CSc1ncccc1-c1nc2ccccc2[nH]1,82,100,1,-3,1,104
COc1ccc(/C=N/N2C(=O)CSC2=S)cc1,110,110,10,x,x,104
Cc1nc(S/C(=C/c2ccc(-c3cccc(Cl)c3)o2)C(=O)O)n[nH]1,x,x,-14,x,x,x
CCOC(=O)Nc1ccc2c(c1)N(C(=O)CCN1CCOCC1)c1ccccc1S2=O (centres undefined),1.9*,74,-4,15,-12,73
O=C(N/N=C/c1ccncc1)c1cc([N+](=O)[O-])cc([N+](=O)[O-])c1O,x,x,-6,x,x,x
O=C1c2ccccc2N2C(=O)c3ccccc3[C@H]2N1c1ccccc1,66,94,2,x,x,89
Cc1cc(Nc2ccccc2)nn1C(=O)c1ccccc1,91,92,1,-2,30,109
COc1cc2nc(N3CCN(C(=O)C4COc5ccccc5O4)CC3)nc(N)c2cc1OC (centres undefined),29*,99,x,x,11,62
O=C(CSCc1c(Cl)cccc1Cl)Nc1ccc2c(c1)OCO2,96,103,-3,x,x,93
O=C(Oc1c(Cl)cc(Cl)c2ccccc12)N1CCCC1,74,85,28,x,x,96
N#Cc1nc(-c2ccc(OCc3ccccc3)cc2)oc1NCCCn1ccnc1,6.5*,92,5,-8,100*,5.8*
COc1ccc(OC)c(S(=O)(=O)n2cnc3cc(C)c(C)cc32)c1,40,89,0,7,94*,72
c1ccc(-c2nnc(Cn3c4ccccc4c4nc5ccccc5nc43)o2)cc1,11*,91,x,-2,6,47
c1ccc(CN2c3ccccc3-c3nc4ccccc4n3C2c2ccccn2)cc1 (centres undefined),32*,80,-19,x,x,74
CCC(=O)Nc1nc(-c2ccccc2)ns1,84,108,x,x,x,102
CNCCCC1c2ccccc2C=Cc2ccccc21,56,89,x,x,-2,81
CC(C)c1ccc(-c2noc(C3CCCN(C(=O)c4ccc(F)cc4F)C3)n2)cc1 (centres undefined),109,100,-22,9,68*,59
CC(Cc1ccc(O)c(O)c1)C(C)Cc1ccc(O)c(O)c1 (centres undefined),33*,93,x,x,17,70
COCC(C)n1c(C)cc(C(=O)CSc2nnc(N)s2)c1C (centres undefined),100,99,0,x,x,86
Cc1ccc(NN2C(=O)C=C(c3ccc(Cl)cc3)C2=O)cc1,2.3*,87,3,x,x,53
CCOC(=O)c1[nH]c(C)c(C(=O)Nc2ccc(C)c(F)c2)c1C,20*,92,-9,49*,-4,73
O=C(C1CCN(S(=O)(=O)c2cccc3cccnc23)CC1)N1CCN(c2ccccn2)CC1,69,86,1,0,-11,79
O=C(Cc1nc(=O)c2ccccc2s1)Nc1ccccc1,x,x,-8,x,x,x
Cc1ccc2cccc(NC(=S)NC(=O)c3ccn(C)n3)c2n1,63,88,x,x,x,82
Cc1cc(C)n(-c2cccc3cccnc23)n1,94,98,-5,-11,-7,93
CCC(=O)NCCc1cc2cc(C)c(C)cc2[nH]c1=O,82,100,3,1,-1,104
CCN(CC(O)Cn1c2ccccc2c2ccccc21)S(=O)(=O)c1ccc(C)cc1 (centres undefined),27*,102,-17,x,x,27*
Cc1nc(C)c(C(=O)Nc2ccc(Oc3ccccc3)cc2)o1,75,96,-1,30*,14,94
COc1cc(C(=O)N2CCN(C(=O)c3ccco3)CC2)cc(OC)c1OC,87,86,0,x,-15,83

# Bioassay records as filed in PubChem.
